Activity calls are given as the source filed them. No cut-off for these calls is given here.
Tests used:
[1] = test system: Calvarial osteoblast; assay: Osteogenic activity in Sprague-Dawley rat calvarial osteoblasts assessed as mineralized nodule formation at 100 pM after 21 days by alizarin red-S staining based colorimetric method; assay type: functional
Outline: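 Osteoblasts at 10,000–15,000 cells/cm² in duplicate plates, 21 days in differentiation medium, medium changed every 48 h. Cells fixed in 4% PFA, stained with alizarin red-S (40 mM, pH 4.5, 30 min) and photographed. Stain extracted with 10% acetic acid, pH brought to 4.5 with ammonium hydroxide, read at 405 nm, normalized to cell number.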

[2] = test system: Rattus norvegicus; assay: Upregulation of type-1 collagen mRNA expression in femur bone of Sprague-Dawley rat model of OVX-induced bone loss at 1 to 5 mg/kg, po via gavage for 12 weeks by qPCR analysis; assay type: functional, organism-based
Outline: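 Ovariectomized female SD rats, osteopenic after 12 weeks, dosed orally once daily for 12 weeks (1.0 or 5.0 mg·kg⁻¹·day⁻¹, 1% gum acacia vehicle); sham and OVX vehicle groups included. Femurs collected at sacrifice for qRT-PCR, analysed by the ΔΔCT method.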

[3] = test system: Calvarial osteoblast; assay: Increase in BMP2 protein expression in Sprague-Dawley rat calvarial osteoblasts at 100 pM after 48 hrs by Western blot analysis; assay type: functional, cell-based
Outline: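 Rat calvarial osteoblasts at 60-70% confluence were treated 48 h. Whole-cell lysates were blotted, blocked in 5% milk, and probed with primary antibody overnight at 4 °C, then with HRP secondary and ECL detection. Densitometry was normalized to β-actin; fold change versus untreated cells, three independent experiments, mean ± SEM.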

[4] = test system: Rattus norvegicus; assay: Antiosteoporotic activity in Sprague-Dawley rat model of OVX-induced bone loss assessed as increase in mineralization at 1 to 5 mg/kg, po via gavage for 12 weeks measured 18 days post last dose by alizarin red-S staining based assay relative to control; assay type: functional
Outline: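 After 12 weeks of in vivo treatment of ovariectomized rats, femoral bone marrow was flushed. It was cultured 18 days in differentiation medium (10 nM dexamethasone, 10 mM β-glycerophosphate, 50 µg·mL⁻¹ ascorbic acid). Mineralized nodules were stained with alizarin red-S, and the stain was extracted for quantitation.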

[5] = Antioxidant activity assessed as DPPH radical scavenging activity at 500 ug/ml after 30 mins by spectrophotometric method relative to control; assay type: functional
Outline: (§1)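 The compound was serially diluted from 1000 to 1.95 µg·ml⁻¹ and mixed 1:1 with DPPH in methanol. After 30 min at room temperature, absorbance was read at 517 nm. Scavenging (%) = [(Abc − Abs)/Abc] × 100, where Abc is DPPH without compound.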

[6] = test system: Calvarial osteoblast; assay: Cytotoxicity against Sprague-Dawley rat calvarial osteoblasts assessed as reduction in cell viability at 0.000001 to 1 uM after 48 hrs by MTT assay; assay type: cell-based
Outline: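 Osteoblasts came from pooled calvaria of 1-2-day-old Sprague-Dawley pups, isolated by sequential dispase/collagenase digestion. Cells were exposed to compound at 1 pM to 1 µM for 48 h, and viability was measured by MTT.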

[7] = Toxicity in Sprague-Dawley rat model of OVX-induced bone loss assessed as uterine weight at 1 mg/kg, po via gavage for 12 weeks (reference value: 0.12 +/- 0.02 g); assay type: organism-based; conditions: in vivo, 2016 h
[8] = test system: Calvarial osteoblast; assay: Osteoprotective activity in Sprague-Dawley rat calvarial osteoblasts assessed as reduction in TNFalpha-induced apoptosis at 100 pM after 24 hrs by Annexin V/propidium iodide staining based FACS analysis relative to control; assay type: functional; design: scale not given: the % may be the effect or the level left
Outline: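 Osteoblasts at 50–60% confluence, serum-withdrawn 3 h. Then 24 h with TNFα in α-MEM with 0.5% FBS, with 10 nM E2 as comparator. Annexin-V-FITC/PI staining, analysed by flow cytometry.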

[9] = test system: Calvarial osteoblast; assay: Increase in Runx2 protein expression in Sprague-Dawley rat calvarial osteoblasts at 100 pM after 48 hrs by Western blot analysis; assay type: functional, cell-based
Outline: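 Rat calvarial osteoblasts (pooled 1–2-day pups, collagenase/dispase digests) at 60–70% confluence treated 48 h. Whole-cell lysates immunoblotted with primary antibody overnight at 4 °C, then HRP secondary, with ECL detection. Densitometry gives fold change normalized to β-actin versus untreated cells. Mean ± SEM of three independent experiments.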

[10] = test system: Rattus norvegicus; assay: Antiosteoporotic activity in Sprague-Dawley rat model of OVX-induced bone loss assessed as mineral apposition rate at 5 mg/kg, po via gavage for 12 weeks by microcomputed tomographic analysis (reference value: 0.169 +/- 0.004 umeter/day); assay type: functional
Outline: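 Female Sprague-Dawley rats, 10-12 weeks old, ten per group, were ovariectomized and left 12 weeks for osteopenia. They were then dosed once daily by oral gavage for 12 weeks in 1% gum acacia vehicle. The estradiol arm received 100 µg·kg⁻¹ subcutaneously five days a week. Tetracycline and calcein were given intraperitoneally at 20 mg·kg⁻¹ each. Femur cross-sections (50 µm) were imaged by fluorescence microscopy for MAR and BFR.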

[11] = Antioxidant activity assessed as DPPH radical scavenging activity at 3.9 ug/ml after 30 mins by spectrophotometric method relative to control; assay type: functional; outline: as §1
[12] = Toxicity in Sprague-Dawley rat model of OVX-induced bone loss assessed as luminal epithelial height at 5 mg/kg, po via gavage for 12 weeks (reference value: 27.29 +/- 0.96 umeter); assay type: organism-based; conditions: in vivo, 2016 h
[13] = test system: Calvarial osteoblast; assay: Induction of osteoblast proliferation in Sprague-Dawley rat calvarial osteoblasts at 0.000001 to 1 uM after 48 hrs BrdU incorporation assay; assay type: functional, cell-based
Outline: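 2 × 10³ cells/well in duplicate plates, one for cell number and one for BrdU. Cells treated 48 h in differentiation medium, then BrdU added for a further 24 h. Fixed cells get anti-BrdU (1 h RT), then peroxidase secondary (30 min), TMB (30 min, dark), stop, read at 450 nm. Result given as BrdU(+) osteoblasts, % of total.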

**Q.** Which Activity [1] does the source give for `CCOC(=O)c1cc2c([nH]c3ccccc32)c(C(c2nnnn2C(C)(C)C)N2CCN(C)CC2)n1` (stereo not drawn) here?
**A.** Its Activity is 70%.

**Q.** What about the Activity [2] of the same compound?
**A.** Its Activity is “Active”.

**Q.** And the Activity [3]?
**A.** The Activity was “Active”.

**Q.** And the “fold change (FC)” value [4]?
**A.** Its value is 1.4 - 1.5.

**Q.** What about the Activity [5] of the same compound?
**A.** Its Activity is 43.5%.

**Q.** And the Activity [6]?
**A.** The Activity was “Non-Toxic”.

**Q.** What about the Activity [7] of the same compound?
**A.** Its Activity is 0.13 g.

**Q.** And the Activity [8]?
**A.** Its Activity is 47%.

**Q.** And the Activity [9]?
**A.** The Activity was “Active”.

**Q.** And the Activity [10]?
**A.** Its Activity is 0.92 micrometer/day.

**Q.** What about the Activity [11] of the same compound?
**A.** The Activity was 3.82%.

**Q.** What about the Activity [12] of the same compound?
**A.** Its Activity is 3.61 um.

**Q.** What about the Activity [13] of the same compound?
**A.** Its Activity is “Active”.

Source: ChEMBL document CHEMBL4325822, “Discovery of a tetrazolyl β-carboline with in vitro and in vivo osteoprotective activity under estrogen-deficient conditions” (Medchemcomm, 2018)
